beta cell repl: inducers of MIN6 beta-cell proliferation, primary screen, ATP luminescence, uHTS | MIN6 cells proliferation, ATPlite luminescence, 48 h; cells starved in 0.2% serum; 100% = growth in 10% serum | AID 2380, 2010 | hit rate 0.29% among 330,000 | proliferation, % at 10 µM;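 active means compounds whose signal lies at least 3.5 SD above the mean of all wells on their plate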;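 further: 0% = DMSO-treated cells in low-serum medium and 100% = 10% serum control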
FLuc stim CS: FLuc activators, initial screening, artefact control for FLuc-dependent activation tests, biochemical, ATPlite luminescence. Luciferin 4-monooxygenase (Photinus pyralis), P08659. ATPlite luciferase biochemical, 10 min; 0 = ATP-free wells, 1 = DMSO control. activation factor at 10 µM. 200,000 tested, under 10 active. AID 1027, 2008;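 active means luciferase activation factor, scaled between plate controls, of at least 2 with compound at 10 µM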
Target sequence (P08659 whole entry, looked up): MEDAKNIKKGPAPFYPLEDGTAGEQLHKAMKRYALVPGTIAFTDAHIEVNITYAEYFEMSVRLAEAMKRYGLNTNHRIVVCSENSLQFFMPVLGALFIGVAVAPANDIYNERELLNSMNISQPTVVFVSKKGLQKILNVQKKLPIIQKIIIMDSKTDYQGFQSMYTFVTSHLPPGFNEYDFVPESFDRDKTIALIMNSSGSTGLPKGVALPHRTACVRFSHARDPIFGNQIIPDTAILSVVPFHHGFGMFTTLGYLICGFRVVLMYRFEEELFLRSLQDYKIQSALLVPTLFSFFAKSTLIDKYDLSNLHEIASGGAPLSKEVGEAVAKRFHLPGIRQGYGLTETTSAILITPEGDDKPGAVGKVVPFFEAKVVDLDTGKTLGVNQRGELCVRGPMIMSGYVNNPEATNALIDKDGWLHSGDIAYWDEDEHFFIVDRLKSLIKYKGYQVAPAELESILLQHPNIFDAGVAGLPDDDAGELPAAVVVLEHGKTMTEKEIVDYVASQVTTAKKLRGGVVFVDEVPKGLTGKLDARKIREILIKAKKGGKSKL
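System: luciferase plus luciferin reagent, cell-free; medium: PBS as buffer for the ATP substrate; dosing: test compounds dosed from 2 mM stocks in 100% DMSO; timing: 10 min post-reagent at room temperature; measured by: luminescence measurement of luciferase light output; evaluation: luciferase activation, seen as luminescence increase over controls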
hiPSC survival: enhancers of single-cell hiPSC survival, primary screen, ATPlite luminescence | hit rate 0.044% among 360,000 | 100% = ROCK inhibitor wells, 0% = DMSO | survival enhancement, % at 20 µM; in the data active means survival enhancement above about 18%;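 further: cells exposed to compounds for 16 hours before the ATP read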
PPC-1+TRAIL kill: compounds killing PPC-1 cancer cells with TRAIL present, primary screen, TRAIL potentiator project, ATPLite luminescence, uHTS; hit rate 0.41% among 220,000; cell killing (% activity), % at 4 µM or 5 µM; PPC-1 cells + TRAIL, ATPLite viability luminescence;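 active means cell killing above 50% in the first pass at 4 µM, then a duplicate retest at 5 µM averaging 50% or more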;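 further: plate controls were cells with TRAIL plus DMSO for no effect and medium-only wells lacking cells for full effect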
C8 TRAIL sens: viability loss with TRAIL in NB7+C8 cells, primary screen, TRAIL sensitizer project, cell-based, ATPlite luminescence; inhibition (viability loss, TRAIL sensitization), % at 10 µM; hit rate 1% among 360,000; AID 624354, 2012;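 active means compounds causing at least 50% loss of cell viability in the single-dose screen, relative to plate controls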
FLuc inh counter: firefly luciferase enzyme inhibitors, primary screen, artefact control for luciferase-based inhibitor screens, biochemical, luminescence, ATPLite. 10 min. inhibition, % at 10 µM. hit rate 1.5% among 200,000;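 active means inhibition above about 50% when tested at 10 µM, limit read from the data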
The depositor's hits bear a star; · = no result given. A selection: hits, their analogues and other compounds. The true share with any hit is near 1.8%.

SMILES	beta cell repl	FLuc stim CS	hiPSC survival	PPC-1+TRAIL kill	C8 TRAIL sens	FLuc inh counter
Cc1c(N=C2NN=C(c3c[nH]c4ccccc34)CS2)c(=O)n(-c2ccccc2)n1C	-1	·	0	-12	3	·
O=C(OCn1ncc(Br)c(Br)c1=O)c1ccccc1Cl	-4	1	35*	31	93*	-1
O=S(=O)(c1ccccc1)c1nnn2c1nc(NC1CCN(Cc3ccccc3)CC1)c1cc(Cl)ccc12	-7	·	0	·	40	·
CC(C)N(Cc1ccccc1)C(=O)COC(=O)c1cnc(Cl)c(Cl)c1	-7	·	-1	·	75*	·
Cc1cc(NC(=O)c2ccc(S(=O)(=O)N3CCCC3)cc2)nc2c1c(=O)oc1ccccc12	·	1	-1	20	55*	-4
C=CCN=C1NN=C(c2cc(C)n(CC=C)c2C)CS1	-6	0.1	-5	3	52*	92*
c1ccc(-c2noc(-c3ccc4c(c3)OCO4)n2)cc1	-3	0.3	-4	44	43	69*
CCc1ccc(C(=O)/C=C/c2cnn(C)c2C)s1	-5	0.1	-3	29	25	86*
Cc1cccc(C)c1N1C(=O)c2ccccc2NC(=O)C1C(=O)Nc1ccc(N2CCOCC2)cc1 (centres undefined)	·	·	·	·	-9	·
Cc1c(N=Cc2nc3ccccc3[nH]2)c(=O)n(-c2ccccc2)n1C	-3	0.7	0	20	8	31
CCOC(=O)c1ccc(N=c2sc(C(=O)OC)cc(=O)n2-c2ccc(C(=O)OCC)cc2)cc1	-7	1.1	13	-4	65*	-11
Cn1c(N=Nc2ccccc2)nc2ccccc21	0	0	-2	85*	93*	95*
CC1(c2cccc(Br)c2)NC(=O)N(CC(=O)Nc2ccc(S(N)(=O)=O)cc2)C1=O (centres undefined)	-4	·	0	·	21	·
Cc1ccc2cc3cc(C(=O)N4CC(C)CC(C)C4)oc3nc2c1 (centres undefined)	0	1	-2	23	7	4
CCNC(=O)CC1C(=O)N(C)C(=S)N1NC(=O)c1ccc(Cl)cc1 (centres undefined)	-1	1	1	6	-4	-2
CN(C)c1ccc(NC(=O)c2cnsn2)cc1	-3	0.3	-1	32	29	72*
COc1ccc2nc(NCCNC(=S)NCCCN3CCOCC3)c(C#N)cc2c1	0	1	-1	-3	-6	0
O=C(Cc1c[nH]c2ccccc12)Nc1ccccc1N1CCOCC1	5	1.1	0	14	7	-6
CCN(CC)C(=O)c1nn(-c2ccccc2)c2c1C1CCC2(C)C1(C)C (centres undefined)	-6	1	0	-3	51*	1
COc1ccc(Nc2nc3ccccc3n3nnnc23)cc1	6	1	0	12	2	-2
Cc1ccc(NC(=O)c2ccccc2)s1	-5	0.2	-4	11	53*	76*
CCCCn1c(NS(=O)(=O)c2ccc(C)cc2)c(S(=O)(=O)c2ccccc2)c2nc3ccccc3nc21	·	1.1	1	10	78*	-11
Cc1cc(/C=N/NC(=O)c2ccccn2)c(C)n1-c1cccc([N+](=O)[O-])c1	2	0.9	2	20	-2	11
CCOC(=O)CSc1ccc(-c2nc3ccccc3[nH]2)cn1	0	0.8	4	15	17	22
COc1cc2c(cc1OC)CN(C(=O)CCNS(=O)(=O)c1ccccc1F)CC2	0	·	1	·	-1	·
SMILES	beta cell repl	FLuc stim CS	hiPSC survival	PPC-1+TRAIL kill	C8 TRAIL sens	FLuc inh counter
C1=C(c2ccco2)N2CCN=C2S1	-2	·	-1	·	13	·
Cc1ccc(S(=O)(=O)N2C[C@H]3[C@H]4C(=O)N(C5CCCCC5)C(=O)[C@H]4CC(=O)[C@H]3[C@@H]2c2cccc3ccccc23)cc1	·	·	0	·	60*	·
Cc1ccc(C(=O)Nc2nc3ccccc3s2)s1	-1	0.4	-3	46	49	60*
COC(=O)C[C@H](NC(=O)Cn1cnc2c(NCc3ccccc3)ncnc21)C(=O)OC	·	·	0	·	-17	·
COc1cccc(N2CCN(C(=O)c3cc(-c4ccccc4)nc4c3cnn4C(C)C)CC2)c1	-5	·	2	·	5	·
O=C1/C(=C\c2cccnc2)CCc2ccccc21	-2	0.4	-3	4	11	63*
CSc1nc2ccc(NC(=O)c3cccs3)cc2s1	-4	·	-4	·	2	·
CC1(C)N=C(N)N=C(N)N1c1cccc(CC(=O)Nc2ccccc2)c1	·	·	-3	·	78*	·
COc1ccc(NC(=O)CN2CCN(c3c(C)cccc3C)CC2)cc1	-4	·	1	·	7	·
CNC[C@@H](CC1CCCCC1)NC[C@H](CC(C)C)NCCc1cccc(C(F)(F)F)c1	-8	·	-3	·	92*	·
CC(Oc1cc2oc(=O)cc(-c3ccccc3)c2cc1Cl)C(=O)NCC1CCC(C(=O)O)CC1 (centres undefined)	1	·	0	·	3	·
Cc1ccc(CNC(=O)c2cc(-c3ccccc3)nn2CC2CC(c3cccc([N+](=O)[O-])c3)=NO2)cc1 (centres undefined)	-4	·	-1	·	-13	·
Cc1ccc(CN2CC(C(=O)Nc3ccc(S(=O)(=O)N4CCCCC4)cc3)CC2=O)cc1 (centres undefined)	-2	·	1	·	2	·
O=C(/C=C/c1ccc(Cl)cc1Cl)c1nc2ccccc2[nH]1	-5	0.3	-6	27	37	66*
CNc1ncnc(Sc2nc(N)nc3nc[nH]c23)c1[N+](=O)[O-]	·	·	-1	·	74*	·
Cc1cc(C)n(CCNC(=O)c2ccco2)n1	3	·	0	·	0	·
CN1CCN(c2ccccc2NC(=O)Cc2cn(C)c3ccccc23)CC1	-1	1.1	0	14	36	-8
O=C(N/N=C/c1ccc2c(c1)OCO2)C(=O)Nc1ccccc1Cl	-2	·	0	·	27	·
O=C(COc1cc(F)ccc1[N+](=O)[O-])Nc1cc(S(=O)(=O)N2CCCC2)ccc1Cl	-5	·	0	·	52*	·
CCC(C)(C)C(=O)Nc1ncc(S(=O)(=O)c2ccc([N+](=O)[O-])cc2)s1	-2	1	-2	5	6	-4
O=C(Nc1ccc2c(c1)OCO2)c1ccc(Cl)s1	-4	0.4	-2	14	21	61*
N/C(=N\OCc1ccc([N+](=O)[O-])cc1)c1ccncc1	-3	0.5	-2	17	25	55*
COc1cc(C(=O)Nc2cc(C)ccn2)cc(OC)c1OC	1	1	8	29	-3	-3
COc1ccc(C(=O)NNC(=S)NC(=O)c2ccc(OC)cc2)cc1	-2	·	1	·	11	·
CCOc1ccc2nc(NC(=O)CSc3nnc(-c4ccncc4)n3CC3CCCO3)sc2c1 (centres undefined)	-4	0.3	-2	34	46	68*
Clc1ncnc2c1oc1ccccc12	-2	1.1	-6	11	65*	-5
N/C(=N\OC(=O)c1cccc([N+](=O)[O-])c1)c1ccccn1	-2	0.3	-2	21	16	67*
CCCCCCCCN1C(=O)[C@H](CC(=O)NCc2ccc(OC)c(OC)c2)C[C@@]2(C(=O)OC)CC(C)(C)CC=C12	·	·	·	·	-10	·
